Experimental data of several laboratories.
Compare with care: the assays were run in different laboratories. In brackets after ≈: the same amount, converted by molar mass.
Organism: Candida albicans

Compound	effect on	method	strain	tested at	time	endpoint	value
CCS(=O)(=O)Oc1ccc(C=NNC(=O)CSc2nc3c(C)cccc3c(=O)n2-c2ccccc2)cc1OC	microbial growth	well diffusion	–	20 µg/mL	–	inhibition zone	3 mm
C[C@@H]1[C@H](O)[C@@H](C)/C=C/C=C/C=C/C=C/C=C/C=C/C=C/[C@H](O[C@@H]2O[C@H](C)[C@@H](O)[C@H](N)[C@@H]2O)C[C@@H]2O[C@](O)(C[C@@H](O)C[C@@H](O)[C@H](O)CC[C@@H](O)C[C@@H](O)CC(=O)O[C@H]1C)C[C@H](O)[C@H]2C(=O)O	microbial growth	broth dilution	SP3931	–	48 h	MIC	< 0.25 µM
COc1ccc(N=Nc2c(N)nn3c(-c4ccc(Cl)cc4Cl)cc(-c4ccc(OCc5ccccc5)cc4)nc23)cc1	microbial killing	broth dilution	ATCC10231	–	–	MFC	250 µg/mL (≈ 420 µM)
CCCS(=O)(=O)Oc1cc(C=NNC(=O)CSc2nc3c(C)cccc3c(=O)n2-c2ccccc2)ccc1OC	microbial growth	well diffusion	–	20 µg/mL	–	inhibition zone	2 mm
CC(=O)N1CCN(c2ccc(OCC3COC(Cn4ccnc4)(c4ccc(Cl)cc4Cl)O3)cc2)CC1 (stereo not drawn)	microbial growth	broth dilution	SP3903	–	48 h	MIC	2 µM (≈ 1.06 µg/mL)
Cc1ccc(N=Nc2c(N)nn3c(-c4ccco4)cc(-c4ccc(OCc5ccccc5)cc4)nc23)cc1	microbial killing	broth dilution	ATCC10231	–	–	MFC	125 µg/mL (≈ 250 µM)
COc1cc(C=NNC(=O)CSc2nc3c(C)cccc3c(=O)n2-c2ccccc2)ccc1OS(C)(=O)=O	microbial growth	well diffusion	–	20 µg/mL	–	inhibition zone	3 mm
CCCCCCCCCCCC(=O)ON=C1C=CC(=C(C#N)c2ccccc2)C=C1	microbial killing	broth dilution	ATCC10231	–	48 h	MFC	512 µg/mL (≈ 1270 µM)
Cc1ccc(N=Nc2c(N)nn3c(-c4ccc(Cl)cc4Cl)cc(-c4ccc(OCc5ccccc5)cc4)nc23)cc1	microbial killing	broth dilution	ATCC10231	–	–	MFC	62.5 µg/mL (≈ 108 µM)
CC(=O)N1CCN(c2ccc(OCC3COC(Cn4ccnc4)(c4ccc(Cl)cc4Cl)O3)cc2)CC1 (stereo not drawn)	microbial growth	well diffusion	MTCC227	1000 µg/mL	18 h	inhibition zone	24 mm
Cc1cccc2c(=O)n(-c3ccccc3)c(SCC(=O)NN=Cc3ccc(OS(C)(=O)=O)cc3)nc12	microbial growth	well diffusion	–	20 µg/mL	–	inhibition zone	4 mm
OC(Cn1cncn1)(Cn1cncn1)c1ccc(F)cc1F	microbial growth	–	–	–	–	IC50	1 µg/mL (≈ 3.27 µM)
Cc1ccc(-c2cc(-c3ccc(OCc4ccccc4)cc3)nc3c(N=Nc4ccc(F)cc4)c(N)nn23)cc1	microbial killing	broth dilution	ATCC10231	–	–	MFC	125 µg/mL (≈ 236 µM)
N#CC(=C1C=CC(=NOC(=O)OCc2ccccc2)C=C1)c1ccccc1	microbial killing	broth dilution	ATCC10231	–	48 h	MFC	256 µg/mL (≈ 718 µM)
OC(Cn1cncn1)(Cn1cncn1)c1ccc(F)cc1F	microbial growth	broth dilution	56452	–	48 h	MIC	1 µM (≈ 0.306 µg/mL)
